# Only some compounds are listed: those with a hit (about 4.1% of all), similar ones and a draw of the others.
# hERG protect – shields human hERG channel from block by proarrhythmic agents; 310,000 compounds, 0.51% hits; CHO-hERG, FluxOR thallium flux, dofetilide IC70 present; AID 1511; Q12809; activation (rescue from dofetilide block), less the hit threshold, % at 10 µM;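 active means activation above the mean of controls blocked by dofetilide plus 5 SD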;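 further: thallium influx through hERG after potassium depolarization seen as dye fluorescence rise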
# Target sequence (Q12809 whole entry, looked up): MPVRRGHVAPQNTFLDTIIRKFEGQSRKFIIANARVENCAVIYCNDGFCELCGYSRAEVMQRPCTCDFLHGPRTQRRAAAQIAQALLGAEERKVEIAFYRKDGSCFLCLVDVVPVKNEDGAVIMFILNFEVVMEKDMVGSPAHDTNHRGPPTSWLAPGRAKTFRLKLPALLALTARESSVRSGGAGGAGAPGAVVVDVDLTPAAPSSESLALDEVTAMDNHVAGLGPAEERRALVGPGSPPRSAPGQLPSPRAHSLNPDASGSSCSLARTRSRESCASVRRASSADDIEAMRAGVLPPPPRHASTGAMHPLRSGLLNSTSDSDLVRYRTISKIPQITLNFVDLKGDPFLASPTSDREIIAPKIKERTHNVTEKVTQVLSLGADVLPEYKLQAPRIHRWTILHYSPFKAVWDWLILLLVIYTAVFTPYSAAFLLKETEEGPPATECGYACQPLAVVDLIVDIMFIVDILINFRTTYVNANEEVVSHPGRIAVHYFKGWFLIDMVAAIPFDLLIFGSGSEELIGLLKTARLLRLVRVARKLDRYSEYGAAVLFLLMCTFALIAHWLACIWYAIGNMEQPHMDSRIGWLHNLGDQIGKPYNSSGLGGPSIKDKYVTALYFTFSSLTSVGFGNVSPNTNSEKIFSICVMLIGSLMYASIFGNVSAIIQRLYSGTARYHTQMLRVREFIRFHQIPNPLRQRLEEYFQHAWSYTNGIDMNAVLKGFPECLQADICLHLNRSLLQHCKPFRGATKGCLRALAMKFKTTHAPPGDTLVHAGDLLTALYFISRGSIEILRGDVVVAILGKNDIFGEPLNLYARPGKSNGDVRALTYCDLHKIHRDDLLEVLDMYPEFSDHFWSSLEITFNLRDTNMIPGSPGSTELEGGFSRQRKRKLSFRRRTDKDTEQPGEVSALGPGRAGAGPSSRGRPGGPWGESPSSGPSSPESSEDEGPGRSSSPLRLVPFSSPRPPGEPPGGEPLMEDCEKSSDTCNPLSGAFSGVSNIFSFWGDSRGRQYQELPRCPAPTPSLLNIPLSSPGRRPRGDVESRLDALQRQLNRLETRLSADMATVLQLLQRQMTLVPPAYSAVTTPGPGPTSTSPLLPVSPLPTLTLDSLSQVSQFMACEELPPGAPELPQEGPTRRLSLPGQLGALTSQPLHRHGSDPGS
# KCNQ1 inh – inhibitors of human KCNQ1 potassium channel; B-score at 10 µM; AID 2642; P51787; CHO-K1 KCNQ1, FluxOR thallium flux fluorescence; hits give high values; 310,000 compounds, 1.3% hits;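 active means compounds whose thallium flux B-score, printed positive for inhibition, exceeds three library SD while starting fluorescence stays within three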;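 further: channel opened by potassium depolarization with thallium stimulus after 20 min compound exposure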
# Cl transport mod – modulates chloride dependent transport by human KCC2. Q9H2X9. AID 1456. B-score of Tl+ flux slope (higher = more flux/activation; lower = inhibition) at 10 µM. 190,000 compounds, 2.2% hits. KCC2 cells, thallium flux FluoZin-2 fluorescence;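 active means thallium flux slope and its plate-corrected score both differing from the plate sample mean at a set confidence after two filtering rounds, in either direction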;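 further: slope of fluorescence scaled to starting intensity during 10 to 20 s after thallium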
# KCNK3 inh – human KCNK3 channel inhibition, primary screen; AID 602410; 340,000 compounds, 0.84% hits; CHO-KCNK3 thallium flux, FluxOR fluorescence; hits give low values; O14649; B-score at 10 µM;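 active means B-score under library mean minus 4 SD, starting fluorescence ratio at most library mean plus 5 SD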;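 further: more negative B-score means stronger inhibition of thallium flux through KCNK3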
# KCNQ1 act – potentiates or activates the human KCNQ1 potassium channel; CHO-K1 KCNQ1, thallium flux FluxOR fluorescence; hits give high values; B-score at 10 µM; 310,000 compounds, 0.35% hits;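 active means fluorescence ratio B-score, a plate-corrected score, at least three library SD, with initial intensity B-score within 5 SD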
#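 assay system = KCNQ1-transfected CHO-K1 cells | medium = assay buffer with matched DMSO | probe or stimulus = depolarizing K+/Tl+ stimulus, K2SO4 and Tl2SO4 each 12.5 mM in 5x stock | dosing = single dose | incubation = dye 90 min, compound 20 min, room temperature | detection = kinetic FluxOR fluorescence, 10 s baseline plus 110 s post-stimulus | evaluation = ratio B score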
# KCNK9 block – inhibitors of human KCNK9 two-pore domain potassium channel | Q9NPC2 | HEK293 KCNK9, FluxOR thallium flux fluorescence; hits give low values | B-score at 10 µM | 310,000 compounds, 1.2% hits | AID 488922;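 active means ratio B-score over 3 SD below the library mean, with starting fluorescence within 5 SD of its mean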;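 further: negative B-score means less thallium flux so channel inhibition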
# An asterisk follows results filed as active; i = inactive; nt = not tested or not shown.
SMILES,hERG protect,KCNQ1 inh,Cl transport mod,KCNK3 inh,KCNQ1 act,KCNK9 block
Cc1ccc(-c2noc(CC(=O)c3ccc([N+](=O)[O-])cc3)n2)cc1,nt,nt,nt,i,nt,nt
Cc1ccccc1-n1nnnc1SCC(=O)Nc1ccc(S(=O)(=O)N2CCCC2)cc1,-0.2,i,-0.00118,i,i,i
O=C(CN1CCN(C(=O)C2CCCO2)CC1)Nc1ccc(Br)cc1 (stereo not given),-2.5,i,nt,i,i,i
CN(C)C(CNC(=O)c1ccc(C(=O)c2ccccc2)cc1)c1ccccc1 (stereo not given),-5.3,i,nt,i,i,i
CS(=O)(=O)C1=NSC2=NC(=O)/C(=C\c3ccc(-c4ccccc4)o3)C(=N)N21,nt,nt,-1.99,nt,nt,nt
Cc1ccc(S(=O)(=O)N2CCCCC2)cc1C(=O)N(C)CC(=O)Nc1ccc(Cl)c(C(F)(F)F)c1,-15.1,i,nt,i,i,i
Cc1cccc(OCCNc2cc(N3CCN(CCO)CC3)ccc2[N+](=O)[O-])c1,-13.4,i,-0.802,i,i,i
CC(C)C[C@H]1CNC(=O)C(=O)N1CC1CCN(CCc2ccc(-c3ccccc3)cc2)CC1,nt,nt,nt,i,nt,nt
COc1ccc(-n2c(=S)[nH]c3ccccc32)cc1,-12.1,i,22.5*,i,i,i
CCCCCc1ccc(C(=O)CCCC)c(=S)[nH]1,35.1*,i,119*,i,17*,i
O=C(N/N=C/c1ccc2ncccc2c1)c1ccco1,-9.1,6*,1.24,i,i,i
Cc1cc(NC(=O)c2cccs2)cc(-c2nc3ncccc3o2)c1O,-3.2,i,nt,i,i,-8*
CC(=O)c1c(C)[nH]c(C(=O)CSc2ncnc3sc(-c4ccccc4)cc23)c1C,-7.0,i,28.8*,i,i,i
CCCCC(CC)C(=O)Nc1ccc(C)c(O)c1 (stereo not given),-10.1,i,-0.459,i,i,-7.48*
COc1ccccc1C(=O)NC(=S)NNC(=O)c1sc2ccccc2c1Cl,86.0*,i,33.6*,i,46*,i
O=C(NC(=S)Nc1ccccc1N1CCN(C(=O)c2ccccc2)CC1)c1cccs1,-9.9,i,-0.396,i,i,i
O=C1c2cc([N+](=O)[O-])ccc2-c2cc(Br)c(N=C(NO)C(F)(F)F)cc21,nt,nt,nt,-9.47*,nt,nt
CCOC(=O)C1CCN(C(=O)C2CCN(S(=O)(=O)N3CCC4(CC3)OCCO4)CC2)CC1,-1.6,i,nt,i,i,i
Cc1cccc(N2CCN(CC(O)COc3ccc(Cl)cc3)CC2)c1 (stereo not given),-9.6,i,nt,i,i,i
CCCOC(=O)c1cc(NC(=O)/C=C/c2ccccc2)ccc1O,-18.7,i,nt,nt,i,-9.41*
COC(=O)c1cc2sccc2n1Cc1ccc(C)cc1,-10.0,i,nt,i,i,-7.96*
Cc1cc(C)c2c(n1)SCC(=O)N2CC(=O)Nc1ccc(Br)c(C)c1,-4.6,i,nt,i,i,i
O=C(CSc1n[nH]c(-c2cccnc2)n1)Nc1cccc(Cl)c1,-5.0,i,nt,i,i,i
CCOc1cc(CNc2ccccc2)cc(Br)c1OCc1ccccc1F,-6.3,i,0.0494,i,i,-7.64*
COc1ccccc1C(=O)NNC(=S)NC(=O)c1sc2ccccc2c1Cl,25.4*,i,19.7*,i,25*,i
SMILES,hERG protect,KCNQ1 inh,Cl transport mod,KCNK3 inh,KCNQ1 act,KCNK9 block
O=C(O)c1cc(-c2ccc(Cl)cc2)n(-c2ccc(Cl)cc2)n1,-7.8,i,-2.55,i,i,i
COc1cc(S(=O)(=O)NCC2COCCO2)ccc1-n1cnnn1 (stereo not given),5.8*,i,0.602,i,i,i
CC(=NO)c1ccc2c(c1)C(=NO)c1ccccc1-2,nt,nt,nt,i,nt,nt
O=C(COc1cccc(Br)c1)NN=C1c2ccccc2-c2ccccc21,-8.6,i,1.49,i,i,i
COc1cc(/C=C2\C(=O)NN(c3ccccc3)C2=O)cc([N+](=O)[O-])c1O,-8.3,i,nt,i,i,i
CN1CCN(C(=O)Cn2ncc3c([nH]c4ccccc43)c2=O)CC1,-3.0,i,nt,i,i,i
O=C(Nc1cc(Sc2nc3ccccc3s2)cc([N+](=O)[O-])c1)c1ccccc1,-22.8,11*,-0.523,i,i,i
O=C(Nc1cccnc1Cl)c1cccnc1Cl,-2.4,i,-0.172,i,i,i
O/N=C/c1cc(Cl)ccc1OCc1cccc2ccccc12,-9.6,7*,0.116,nt,i,-10.9*
Cc1ccc(S(=O)(=O)N2c3ccccc3OCC2C(C)(C)C)cc1 (stereo not given),-8.0,i,nt,i,i,i
COc1ccc(C(=O)Nn2c(C)nc3ccccc3c2=O)cc1,-6.8,i,nt,i,i,i
CCC(C(=O)NCCCc1ccccc1)n1nc(C)c2c(C)n(-c3ccccc3)nc2c1=O (stereo not given),-8.7,i,nt,i,i,i
CC(=O)c1c(N2CCCC2)[nH]c(-c2ccccc2)nc1=S,7.3*,i,33.1*,i,9*,i
COc1ccc(C(=O)NNC(=O)c2ccc(S(=O)(=O)N3CC(C)OC(C)C3)cc2)cc1 (stereo not given),-6.7,7*,-0.606,i,i,i
N#Cc1nc(Cc2ccccc2)oc1N1CCN(c2ccccc2)CC1,-12.3,i,nt,i,i,-6.96*
Cc1ccccc1OCCOC(=O)c1c(-c2ccccc2)noc1C,-5.5,i,nt,i,i,i
CCN1C(=O)[C@H]2[C@@H](c3ccc(C)cc3)N3C(=O)N(c4ccc(C(F)(F)F)cc4)C(=O)[C@@]3(CC(C)C)[C@H]2C1=O,-6.9,i,nt,i,i,-7.55*
Cc1cccc(Sc2nc(-c3ccccc3)ccc2C#N)c1,-15.3,i,nt,i,i,-6.59*
COC(=O)C(C)(C)ONC(=O)Nc1ccc(Br)cc1,-7.2,i,0.0636,i,i,i
Cc1cc(C(=O)Nc2sc3c(c2C#N)CCCC3)no1,-3.2,i,3.68*,i,i,i
COC(=O)C(C)NC(=O)C1CCCN1S(=O)(=O)c1cc(C)c(Cl)cc1C (stereo not given),-6.0,i,-4.34*,i,i,i
Cc1cccc(-n2c(C)cc(C=C3C(=O)c4ccccc4C3=O)c2C)c1,-4.4,6*,-0.553,i,i,i
CCN1CCN(c2ccc(S(=O)(=O)N3CCOCC3)cc2NC(=O)C(C)Oc2ccc(F)cc2)CC1 (stereo not given),nt,nt,nt,i,nt,nt

# Assay outcomes (PubChem BioAssay)
